Measurements taken from ChEMBL document CHEMBL3244289, “Synthesis and antibacterial activity of 2'-substituted chelocardin analogues” (1979).
The source made the active and inactive calls. No cut-off for these calls is given here.

Key:
[1] = test system: Staphylococcus aureus; test: Antibacterial activity against Staphylococcus aureus Smith by two-fold agar dilution method; type: functional
Procedure, shortened: (§1)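 MIC determined by twofold serial dilution in brain-heart infusion agar. Values are reported in µg/mL.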

[2] = test system: Streptococcus pyogenes; test: Antibacterial activity against Streptococcus pyogenes C-203 by two-fold agar dilution method; type: functional; procedure, shortened: as §1
[3] = test system: Klebsiella pneumoniae; test: Antibacterial activity against Klebsiella pneumoniae 8045 by two-fold agar dilution method; type: functional; procedure, shortened: as §1
[4] = test system: Salmonella typhi; test: Antibacterial activity against Salmonella typhi by two-fold agar dilution method; type: functional, Salmonella enterica subsp. enterica serovar Typhi; conditions: Salmonella enterica
Procedure, shortened: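 MIC in µg/mL by twofold serial agar dilution on brain-heart infusion agar.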

[5] = test system: Proteus mirabilis; test: Antibacterial activity against Proteus mirabilis by two-fold agar dilution method; type: functional; procedure, shortened: as §1
[6] = test system: Proteus vulgaris; test: Antibacterial activity against Proteus vulgaris by two-fold agar dilution method; type: functional; procedure, shortened: as §1
[7] = test system: Staphylococcus aureus; test: Antibacterial activity against Staphylococcus aureus 45 by two-fold agar dilution method; type: functional; procedure, shortened: as §1
[8] = test system: Pseudomonas aeruginosa; test: Antibacterial activity against Pseudomonas aeruginosa by two-fold agar dilution method; type: functional, organism-based; procedure, shortened: as §1
[9] = test system: Enterococcus; test: Antibacterial activity against Enterococcus 89 by two-fold agar dilution method; type: functional; procedure, shortened: as §1
[10] = test system: Escherichia coli; test: Antibacterial activity against Escherichia coli Juhl by two-fold agar dilution method; type: functional; procedure, shortened: as §1
[11] = test system: Pasteurella multocida; test: Antibacterial activity against Pasteurella multocida 10544 by two-fold agar dilution method; type: functional; procedure, shortened: as §1

Row | Compound | MIC [1] | MIC [2] | MIC [3] | MIC [4] | MIC [5] | MIC [6] | MIC [7] | Activity [8] | MIC [9] | MIC [10] | MIC [11]
1 | C/C(=N\NC(=O)Nc1ccccc1Cl)C1=C(O)[C@H](N)[C@@H]2Cc3c(c(O)c4c(O)c(C)ccc4c3C)C(=O)[C@]2(O)C1=O.Cl | 50 µg/mL | 25 µg/mL | 50 µg/mL | 50 µg/mL | 50 µg/mL | 50 µg/mL | 100 µg/mL | inactive | 100 µg/mL | 100 µg/mL | 6.2 µg/mL
2 | C/C(=N\NC(=O)CC#N)C1=C(O)[C@H](N)[C@@H]2Cc3c(c(O)c4c(O)c(C)ccc4c3C)C(=O)[C@]2(O)C1=O.Cl | 50 µg/mL | 50 µg/mL | 12.5 µg/mL | 12.5 µg/mL | 12.5 µg/mL | 12.5 µg/mL | 50 µg/mL | inactive | 50 µg/mL | 50 µg/mL | 1.56 µg/mL
3 | COc1ccc(C(=O)N/N=C(\C)C2=C(O)[C@H](N)[C@@H]3Cc4c(c(O)c5c(O)c(C)ccc5c4C)C(=O)[C@]3(O)C2=O)cc1.Cl (stereo in doubt) | 100 µg/mL | 50 µg/mL | 50 µg/mL | 25 µg/mL | 25 µg/mL | 25 µg/mL | 100 µg/mL | inactive | > 100 µg/mL | 100 µg/mL | 3.1 µg/mL
4 | C/C(=N\NC(=O)c1ccccc1O)C1=C(O)[C@H](N)[C@@H]2Cc3c(c(O)c4c(O)c(C)ccc4c3C)C(=O)[C@]2(O)C1=O.Cl | > 100 µg/mL | > 100 µg/mL | > 100 µg/mL | > 100 µg/mL | > 100 µg/mL | > 100 µg/mL | > 100 µg/mL | inactive | > 100 µg/mL | > 100 µg/mL | 25 µg/mL
5 | CCCC(=O)N/N=C(\C)C1=C(O)[C@H](N)[C@@H]2Cc3c(c(O)c4c(O)c(C)ccc4c3C)C(=O)[C@]2(O)C1=O.Cl | 50 µg/mL | 25 µg/mL | 12.5 µg/mL | 12.5 µg/mL | 12.5 µg/mL | 12.5 µg/mL | 50 µg/mL | inactive | 50 µg/mL | 50 µg/mL | 1.56 µg/mL
6 | C/C(=N\NCCN(C)C)C1=C(O)[C@H](N)[C@@H]2Cc3c(c(O)c4c(O)c(C)ccc4c3C)C(=O)[C@]2(O)C1=O.Cl | 50 µg/mL | 50 µg/mL | 25 µg/mL | 25 µg/mL | 25 µg/mL | 25 µg/mL | 50 µg/mL | inactive | 100 µg/mL | 50 µg/mL | 3.1 µg/mL
7 | C/C(=N\c1ccc(C)cc1)C1=C(O)[C@H](N)[C@@H]2Cc3c(c(O)c4c(O)c(C)ccc4c3C)C(=O)[C@]2(O)C1=O.Cl | 12.5 µg/mL | 6.2 µg/mL | 6.2 µg/mL | 3.1 µg/mL | 6.2 µg/mL | 6.2 µg/mL | 12.5 µg/mL | inactive | 25 µg/mL | 25 µg/mL | 0.39 µg/mL
8 | COc1ccc(/N=C(\C)C2=C(O)[C@H](N)[C@@H]3Cc4c(c(O)c5c(O)c(C)ccc5c4C)C(=O)[C@]3(O)C2=O)cc1.Cl | 12.5 µg/mL | 3.1 µg/mL | 3.1 µg/mL | 3.1 µg/mL | 6.2 µg/mL | 3.1 µg/mL | 12.5 µg/mL | inactive | 6.2 µg/mL | 25 µg/mL | 0.78 µg/mL
9 | C=CCNC(=O)N/N=C(\C)C1=C(O)[C@H](N)[C@@H]2Cc3c(c(O)c4c(O)c(C)ccc4c3C)C(=O)[C@]2(O)C1=O.Cl | 25 µg/mL | 12.5 µg/mL | 6.2 µg/mL | 12.5 µg/mL | 6.2 µg/mL | 12.5 µg/mL | 25 µg/mL | inactive | 50 µg/mL | 25 µg/mL | 0.78 µg/mL
10 | C/C(=N\N1CCOC1=O)C1=C(O)[C@H](N)[C@@H]2Cc3c(c(O)c4c(O)c(C)ccc4c3C)C(=O)[C@]2(O)C1=O.Cl | 25 µg/mL | 25 µg/mL | 25 µg/mL | 25 µg/mL | 12.5 µg/mL | 6.2 µg/mL | 25 µg/mL | inactive | 25 µg/mL | 25 µg/mL | 1.6 µg/mL
11 | C/C(=N\c1ccc(O)cc1)C1=C(O)[C@H](N)[C@@H]2Cc3c(c(O)c4c(O)c(C)ccc4c3C)C(=O)[C@]2(O)C1=O.Cl | 12.5 µg/mL | 12.5 µg/mL | 3.1 µg/mL | 6.2 µg/mL | 6.2 µg/mL | 3.1 µg/mL | 12.5 µg/mL | inactive | 25 µg/mL | 50 µg/mL | 0.78 µg/mL
12 | C/C(=N\c1ccc(Cl)cc1)C1=C(O)[C@H](N)[C@@H]2Cc3c(c(O)c4c(O)c(C)ccc4c3C)C(=O)[C@]2(O)C1=O.Cl | 6.2 µg/mL | 6.2 µg/mL | 3.1 µg/mL | 3.1 µg/mL | 3.1 µg/mL | 1.56 µg/mL | 6.2 µg/mL | inactive | 25 µg/mL | 25 µg/mL | 0.39 µg/mL
13 | C/C(=N\N(C)C)C1=C(O)[C@H](N)[C@@H]2Cc3c(c(O)c4c(O)c(C)ccc4c3C)C(=O)[C@]2(O)C1=O.Cl | 12.5 µg/mL | 6.2 µg/mL | 6.2 µg/mL | 3.1 µg/mL | 6.2 µg/mL | 6.2 µg/mL | 12.5 µg/mL | inactive | 6.2 µg/mL | 12.5 µg/mL | 0.78 µg/mL
14 | C/C(=N\NC(N)=O)C1=C(O)[C@H](N)[C@@H]2Cc3c(c(O)c4c(O)c(C)ccc4c3C)C(=O)[C@]2(O)C1=O.Cl | 25 µg/mL | 25 µg/mL | 12.5 µg/mL | 6.2 µg/mL | 25 µg/mL | 12.5 µg/mL | 25 µg/mL | inactive | 50 µg/mL | 25 µg/mL | 1.56 µg/mL
15 | C/C(=N\NC(=O)c1ccncc1)C1=C(O)[C@H](N)[C@@H]2Cc3c(c(O)c4c(O)c(C)ccc4c3C)C(=O)[C@]2(O)C1=O.Cl (stereo in doubt) | 50 µg/mL | 12.5 µg/mL | 12.5 µg/mL | 12.5 µg/mL | 12.5 µg/mL | 12.5 µg/mL | 50 µg/mL | inactive | 50 µg/mL | 50 µg/mL | 6.2 µg/mL
16 | C/C(=N\c1ccccc1)C1=C(O)[C@H](N)[C@@H]2Cc3c(c(O)c4c(O)c(C)ccc4c3C)C(=O)[C@]2(O)C1=O.Cl | 12.5 µg/mL | 12.5 µg/mL | 12.5 µg/mL | 6.2 µg/mL | 6.2 µg/mL | 6.2 µg/mL | 12.5 µg/mL | inactive | 25 µg/mL | 25 µg/mL | 1.56 µg/mL
17 | C/C(=N\NC(N)=S)C1=C(O)[C@H](N)[C@@H]2Cc3c(c(O)c4c(O)c(C)ccc4c3C)C(=O)[C@]2(O)C1=O.Cl | 50 µg/mL | 25 µg/mL | 25 µg/mL | 25 µg/mL | 50 µg/mL | 50 µg/mL | 50 µg/mL | inactive | 100 µg/mL | 100 µg/mL | 3.1 µg/mL
18 | C/C(=N\Nc1ccccc1)C1=C(O)[C@H](N)[C@@H]2Cc3c(c(O)c4c(O)c(C)ccc4c3C)C(=O)[C@]2(O)C1=O.Cl | 6.2 µg/mL | 6.2 µg/mL | 12.5 µg/mL | 25 µg/mL | 50 µg/mL | 50 µg/mL | 6.2 µg/mL | inactive | 12.5 µg/mL | 50 µg/mL | 0.78 µg/mL
19 | C/C(=N\NC(=O)Cc1ccccc1)C1=C(O)[C@H](N)[C@@H]2Cc3c(c(O)c4c(O)c(C)ccc4c3C)C(=O)[C@]2(O)C1=O.Cl | 25 µg/mL | 12.5 µg/mL | 6.2 µg/mL | 12.5 µg/mL | 12.5 µg/mL | 12.5 µg/mL | 25 µg/mL | inactive | 50 µg/mL | 50 µg/mL | 6.2 µg/mL
20 | C/C(=N\NC(=O)c1ccco1)C1=C(O)[C@H](N)[C@@H]2Cc3c(c(O)c4c(O)c(C)ccc4c3C)C(=O)[C@]2(O)C1=O.Cl (stereo in doubt) | > 100 µg/mL | 50 µg/mL | 50 µg/mL | 25 µg/mL | 50 µg/mL | 50 µg/mL | > 100 µg/mL | inactive | > 100 µg/mL | > 100 µg/mL | 3.1 µg/mL
21 | C/C(=N\c1ccc(Br)cc1)C1=C(O)[C@H](N)[C@@H]2Cc3c(c(O)c4c(O)c(C)ccc4c3C)C(=O)[C@]2(O)C1=O.Cl | 12.5 µg/mL | 12.5 µg/mL | 3.1 µg/mL | 3.1 µg/mL | 6.2 µg/mL | 6.2 µg/mL | 12.5 µg/mL | inactive | 25 µg/mL | 25 µg/mL | 0.39 µg/mL
22 | C/C(=N\c1ccc(CC(=O)O)cc1)C1=C(O)[C@H](N)[C@@H]2Cc3c(c(O)c4c(O)c(C)ccc4c3C)C(=O)[C@]2(O)C1=O.Cl | 6.2 µg/mL | 3.1 µg/mL | 1.56 µg/mL | 1.5 µg/mL | 3.1 µg/mL | 1.56 µg/mL | 6.2 µg/mL | inactive | 12.5 µg/mL | 6.2 µg/mL | 0.39 µg/mL
23 | C/C(=N\c1ccc(F)cc1)C1=C(O)[C@H](N)[C@@H]2Cc3c(c(O)c4c(O)c(C)ccc4c3C)C(=O)[C@]2(O)C1=O.Cl | 6.2 µg/mL | 3.1 µg/mL | 1.56 µg/mL | 1.5 µg/mL | 3.1 µg/mL | 1.56 µg/mL | 12.5 µg/mL | inactive | 12.5 µg/mL | 6.2 µg/mL | 0.39 µg/mL
